PglD DTNB = blocks C. jejuni PglD acetyltransferase activity. purified PglD enzyme, DTNB colorimetric CoA detection. inhibition, % at 12.5 µM. AID 602405. 0.098% of 360,000 active; in the data active = inhibition above about 16%, passing the limit was not always enough; inconclusive = no clear call, values can overlap the other calls
PGC1a acetyl inh = PGC1a acetylation modulation, inhibitor mode; U2OS PGC1a acetylation, AlphaScreen anti-acetyl-lysine; with virally co-expressed GCN5 acetyltransferase; inhibition, % at 15.6 µM; 0.17% of 350,000 active; AID 651687;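 active = every replicate shows inhibition of at least 40%; inconclusive = mean inhibition at least 40% but some replicate below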
DENV2 CPE rescue = inhibitors of DENV2 cytopathic effect | 1.7% of 350,000 active | CPE inhibition, % at 9.99 µM | DENV2-infected cells, cytopathic effect rescue, plate reader; in the data active = CPE inhibition above about 20%, passing the limit was not always enough; inconclusive = no clear call, values can overlap the other calls; tested in BHK-21 cells
Env fusion inh = inhibitors of HIV Env-mediated cell fusion; HeLa-JRFL Env/CEM21 cell fusion, luciferase; inhibition, % at 12.3 µM; 1.1% of 360,000 active; AID 651610;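 active = mean replicate inhibition score of at least 50 and every replicate individually at or above 50; inconclusive = only one of the two criteria met; inactive = mean below 50 and not all replicates reaching 50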
rRNA inh HTS = inhibitors of bacterial rRNA selective over humanized ribosomes. 1.6% of 350,000 active. GFP signal change (wild-type ribosome), % (test concentration not listed). E. coli WT GFP vs humanized-ribosome RFP mutants, fluorescence, 24 h; active compounds read low; DMSO median 0, no signal -100;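 active = significant combined selectivity score with lowered wild-type GFP, culture density cut under 30%, mutant RFP and density less affected; inactive = any of these conditions unmet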
FN deposit inh = fibronectin deposition inhibition. AH1F fibroblasts, Alexa488-fibronectin deposition fluorescence, overnight. inhibition, % at 12.6 µM. 0.086% of 350,000 active. AID 743247;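 active = mean inhibition across replicates of 30% or more, regardless of how many single replicates reach that level; inconclusive = mean under 30% yet at least half of replicates reach 30%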
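test system = AH1F fibroblasts assembling fluorescent fibronectin matrix | quantity = 10000 AH1F cells per well | buffer or medium = DMEM plus 2% serum, read in PBS | doses = single dose, pinned | incubation = 1 h cell attachment, overnight exposure to compound and label | detection = fluorescence at 485 nm excitation, 525 nm emission | read-out basis = inhibition from reduced deposited-fibronectin fluorescence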
A number is an active result; n = inactive; u = inconclusive; x = no result given; [ ] = another dose, or the depositor's remark. This is a sample that favours compounds with a hit; in the whole collection about 3.5% have one here.

SMILES | PglD DTNB | PGC1a acetyl inh | DENV2 CPE rescue | Env fusion inh | rRNA inh HTS | FN deposit inh
N#Cc1ccccc1 | n | n | 30.2 | x | n | x
O=C(CC(F)(F)F)N1C[C@H]2[C@@H](c3ccccc31)[C@@H](CO)N2Cc1cccnc1 | n | n | 27 | x | n | n
Cc1ccc(NC(=O)c2cc(C(=O)Nc3ccc(C)cc3)n(C)n2)cc1 | x | x | 41.6 | n | n | n
Cc1noc(C)c1S(=O)(=O)N(C)C[C@H]1Oc2ccc(NC(=O)NC3CCCCC3)cc2CC(=O)N([C@H](C)CO)C[C@@H]1C | n | n | n | n | n | n
O=C(C[C@H]1C[C@@H]2c3cc(NC(=O)C4CCC4)ccc3O[C@@H]2[C@H](CO)O1)NC1CCCC1 | n | n | n | n | n | n
COc1ccc(NC(=O)C2CCCN(c3c4c(nc5ncnn35)CCC4)C2)cc1OC (stereo not given) | n | n | x | n | x | x
CCC(=O)Nc1ccc2c(c1)C(=O)N(C)C[C@@H](OC)[C@@H](C)CN(Cc1cccnc1)[C@@H](C)CO2 | x | n | x | x | n | x
C[C@@H]1CCCCO[C@H](CN(C)Cc2ccc3c(c2)OCO3)[C@H](C)CN([C@@H](C)CO)C(=O)c2cc(NC(=O)NC3CCCCC3)ccc2O1 | n | n | n | n | n | x
O=C(c1ccc(C(=O)N2CCOCC2)s1)N1CCOCC1 | n | n | x | n | x | n
Cc1cc(/C=N/n2cnnc2)c(C)n1-c1ccc(OCc2ccc(Cl)cc2)cc1 | x | n | x | x | x | x
CN(CC(=O)Nc1ccc(F)cc1)C(=O)c1cccc(S(=O)(=O)N2CCN(c3ccc(F)cc3)CC2)c1 | n | x | n | 55.2 | n | n
CO[C@H]1CN(C)C(=O)c2ccc(NC(=O)C3CCC3)cc2OC[C@H](C)N(Cc2cccnc2)C[C@@H]1C | n | x | n | x | n | n
O=C(C[C@@H]1CC[C@H]2[C@@H](COC[C@H](O)CN2C(=O)Nc2ccc(Cl)cc2)O1)N1CCCCC1 | n | n | n | x | n | n
COC(=O)C[C@H]1C[C@H]2c3cc(NC(=O)CC4CC4)ccc3O[C@H]2[C@H](CO)O1 | n | n | n | x | n | n
Clc1ccc2c(c1)c1ccccc1n2CN1CCOCC1 | n | x | x | x | -32.8 | x
C(=Cc1cnc2ccccc2n1)c1ccc2c(c1)OCO2 | n | n | n | 68.4 | n | n
O=C(Nc1cccc(S(=O)(=O)N2CCOCC2)c1)c1cc2ccccc2o1 | n | n | n | n | n | n
C/C=C/c1ccc([C@H]2[C@@H](CO)N(C(=O)C3CCC3)[C@@H]2CNC(=O)NC(C)C)cc1 | x | x | 80 | x | n | x
CN1C(=O)c2cc(NC(=O)C3CCC3)ccc2OC[C@H]2O[C@@H](CC(=O)NCCc3ccncc3)CC[C@H]21 | x | x | 20.6 | x | n | n
C[C@H]1CN([C@@H](C)CO)S(=O)(=O)c2ccc(Br)cc2O[C@H]1CN(C)S(=O)(=O)c1ccc(F)cc1 | n | n | n | 63[16.7 µM] | n | n
COc1ccc(C(=O)N/N=C/c2ccccn2)cc1OC | n | n | n | n | -29 | x
C[C@@H]1CN([C@@H](C)CO)C(=O)c2cccc(NC(=O)c3cnccn3)c2O[C@@H]1CN(C)C | n | n | u | x | n | x
O=C(c1ccc(F)cc1)N1CCCCN2[C@H](C1)[C@H](c1ccc(C#CC3(O)CCCC3)cc1)[C@@H]2CO | n | n | 42 | x | n | x
C[C@H]1CN([C@@H](C)CO)C(=O)c2cc(-c3ccccc3F)cnc2O[C@H]1CN(C)Cc1cccc(F)c1 | n | n | n | n | n | x
COc1ccccc1CNC(=O)C[C@@H]1CC[C@H](NC(C)=O)[C@@H](CO)O1 | n | n | n | n | n | n
SMILES | PglD DTNB | PGC1a acetyl inh | DENV2 CPE rescue | Env fusion inh | rRNA inh HTS | FN deposit inh
CCOc1ccc(CC(=O)N/N=C(\C)c2cccnc2)cc1OCC | n | x | 78 | n | n | x
Cc1nc(N2CCN(C(=O)COc3ccccc3)CC2)c2c(C)c(C)sc2n1 | n | n | x | 61.5 | x | n
Cc1ccc(S(=O)(=O)N(C)C[C@@H]2OCCCC[C@H](C)Oc3ccc(NS(=O)(=O)c4ccc(Cl)cc4)cc3C(=O)N([C@@H](C)CO)C[C@@H]2C)cc1 | n | n | n | n | n | n
Cc1c(C(=O)N2CCCC2)oc2ccc(Br)cc12 | n | x | 53 | n | -30 | n
COc1ccc(COCCN2CCN(S(=O)(=O)c3ccc(C)cc3)CCC2=O)cc1 | x | x | 79 | n | n | n
CCCNC(=O)N1CC2(C1)[C@H](c1ccccc1)[C@@H](CO)N2C(=O)CC1CC1 | x | n | n | x | n | n
COc1ccc(S(=O)(=O)Nc2ccc3c(c2)CC(=O)N([C@@H](C)CO)C[C@H](C)[C@H](CN(C)C(=O)Nc2cccc4ccccc24)O3)cc1 | n | n | n | n | n | n
Cc1cccc2cc(-c3ccccc3)c(-c3ccccc3)c[n+]12 | n | n | n | n | -42.2 | n
Fc1ccc(OCc2nc(-c3ccncc3)n[nH]2)cc1 | x | x | n | n | n | n
O=C(C[C@@H]1CC[C@H]2[C@@H](COC[C@H](O)CN2C(=O)Nc2ccc(Cl)cc2)O1)NCc1ccncn1 | n | n | n | x | n | n
Cc1ccccc1S(=O)(=O)NC(=O)C1(C)CCN1C(=O)CC(c1ccccc1)c1ccccc1 (stereo not given) | n | n | 38.4 | n | n | n
N#C[C@@H]1[C@@H](c2ccc(C#CCC3CCCC3)cc2)[C@H](CO)N1C(=O)c1ccccn1 | n | n | n | n | n | n
COc1ccc(CC(=O)OCC(=O)Nc2cccc(Br)c2)cc1 | x | n | n | n | n | n
CO[C@@H]1CN(C)C(=O)c2cc(NS(C)(=O)=O)ccc2OC[C@H](C)N(C(=O)CN(C)C)C[C@@H]1C | n | n | 76 | n | n | n
O=C(Cc1cccnc1)N1[C@@H](CO)[C@@H]2c3ccccc3NC[C@@H]21 | n | n | 24 | x | n | x
COCC(C)n1c(C)cc(C(=O)CSc2ncccn2)c1C (stereo not given) | x | n | x | n | n | n
Fc1ccc(CCN2CCN=C2Nc2ccccc2)cc1 | n | n | 124 | n | n | n

Source: PubChem (Broad Institute)
